The entries come from a sample that favours hits as a whole.
CHOP inh – inhibitors of CHOP promoter induction, primary screen, cell-based, unfolded protein response, luciferase reporter; CHO-K1 CHOP-promoter luciferase, tunicamycin-induced, 15-18 h; inhibition, % at 10 µM; actives 3.8% (n = 220,000);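 active = compounds that reduced the stress-induced luciferase reporter signal by more than about 70% of percent inhibition, limit read from the data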
TLR9-MyD88 block – inhibitors of TLR9-MyD88 association in cells, primary screen, cell-based, CHO, BLA complementation, fluorescence | Toll-like receptor 9 (Homo sapiens) + Myeloid differentiation primary response protein … | CCF4 FRET ratio | inhibition, % at 4.98 µM | actives 0.21% (n = 340,000) | AID 504734, 2011;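 active = inhibition above the mean over all tested compounds plus 3 SD, cut at about 21% in these data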
NOD2-RIPK2 inh – NOD2-RIPK2 binding disruptors in cells, primary screen, fluorescence, CHO cells, BLA complementation | Receptor-interacting serine/threonine-protein kinase 2 (Homo sapiens), O43353 | actives 0.38% (n = 360,000) | CCF4 ratio | inhibition, % at 4.98 µM; in the data active = inhibition above about 21%
CHOP UPR activ – activators of apoptotic CHOP UPR arm, primary screen, cell-based, CHO-CHOP luciferase reporter, luminescence, uHTS; AID 449763, 2010; UPR activation; percent of tunicamycin response over DMSO baseline; actives 0.34% (n = 330,000); activation, % at 10 µM;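 active = at 10 µM dose, activation of 40% or more, normalized to positive control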
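Material: CHO-CHOP cells, stable luciferase reporter of PERK-eIF2a-CHOP signalling; quantity: 500 reporter cells seeded per well; buffer or medium: F12 medium containing 10% fetal bovine serum; compound: one dose, 10 µM in 0.5% DMSO; incubation: 6 h compound treatment, 37 °C; measured by: Steady-Glo luciferase luminescence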
TLR4-MyD88 BLA – inhibitors of TLR4-MyD88 association in cells, primary screen, cell-based, HeLa CL3-4, BLA complementation, FRET ratio; HeLa CL3-4 TLR4/MyD88 BLA complementation; inhibition, % at 8.4 µM; actives 0.18% (n = 200,000); AID 861, 2007; in the data active = inhibition above about 25%
UPR XBP1 act – activators of adaptive XBP1 UPR arm, primary screen, cell-based, CHO-XBP1 luciferase reporter, luminescence, uHTS | activation, % at 20 µM | actives 0.33% (n = 330,000) | AID 463104, 2010 | IRE1-XBP1 UPR activation; percent of tunicamycin response, DMSO as zero;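 active = versus positive control, 20 µM dose yields 30% or more activation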
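Material: CHO cell line with stable XBP1 luciferase reporter; buffer or medium: F12 medium containing 10% fetal bovine serum; compound: single point, 20 µM final compound, 1% DMSO; incubation: 6 h treatment, 37 °C; measured by: glow luminescence from Steady-Glo reagent; evaluation: activation, % of tunicamycin; control set: tunicamycin high, DMSO low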
Each line names hits and unclear results; the compound was inactive in the other large screens.

COc1ccccc1NC(=O)Cn1ncc2c1-c1ccccc1OC2	none
COc1nc(N2CCCCCC2)nc(N2CCCCCC2)n1	CHOP inh 87.5
CCC/C=C/c1ccc(CN2C(C(C)C)C(=O)N(Cc3cn(CCC4OCCO4)nn3)CCS2(=O)=O)cc1 (stereo not given)	none (no result: CHOP inh, CHOP UPR activ, TLR4-MyD88 BLA, UPR XBP1 act)
CCCCN1C(=O)C(CC(=O)NCCN2CCOCC2)CC(C(=O)N2CCCCCC2)=C1C (stereo not given)	none (no result: CHOP inh, TLR9-MyD88 block, CHOP UPR activ, TLR4-MyD88 BLA, UPR XBP1 act)
CCOC(=O)c1[nH]c2ccccc2c1NC(=O)Nc1ccc(OC)cc1	CHOP inh 87
CCCc1nnc(NC(=O)CCN2C(=O)c3ccccc3C2=O)s1	none
CN1CC(c2ccc(Cl)c(Cl)c2)[C@@]2(COc3ccccc3C2=O)[C@@]12C(=O)Nc1ccccc12 (stereo not given in full)	CHOP inh 74
COc1cc(NC(=O)CC(C)C)ccc1NC(=O)c1ccco1	none (no result: CHOP inh)
O=c1cc(-c2ccccc2)[nH]n1-c1ccccc1	none (no result: CHOP inh, CHOP UPR activ, TLR4-MyD88 BLA, UPR XBP1 act)
CCOc1ccccc1C1C(C#N)=C(SCC(=O)OC)NC(=O)C1C(=O)OC (stereo not given)	CHOP inh 80
NC(=O)CC(NC(=O)Cc1ccc(Br)cc1)c1ccc(NCC2CC2)c([N+](=O)[O-])c1 (stereo not given)	CHOP inh 77 (no result: TLR4-MyD88 BLA)
Cc1ccc(C)c(NC(=O)C(Sc2nc3ccc(C)cc3[nH]2)c2ccccc2)c1 (stereo not given)	CHOP inh 73.2
Cn1c(C(C#N)C(=O)Cc2cccc3ccccc23)nc2ccccc21 (stereo not given)	CHOP inh 75
C=C1C(=O)[C@@]23[C@H](O)C[C@@H]4C(C)(C)CC[C@H](O)[C@@]4(C)[C@@H]2CC[C@@H]1[C@H]3O	CHOP inh 98.5
O=C(Oc1cccc(Nc2ncnc3ccccc23)c1)c1ccccc1Cl	CHOP inh 86.7
CC(=O)c1cccc(NS(=O)(=O)c2ccc(N/C=C\C(=O)c3ccc(C)cc3)cc2)c1	none
COc1ccc(/C=C2\SC(=O)N(CC(=O)NNC(=O)c3ccccc3O)C2=O)cc1	CHOP inh 78
CCOC(=O)CSc1c(-c2ccc(Cl)cc2)[nH]c2ccccc12	CHOP inh 87.7
COc1ccc(NC2=Nc3ccccc3N3C2=Nc2c(c(C)nn2-c2ccc(C)cc2)C3c2cccnc2)cc1 (stereo not given)	none
O=S(=O)(NCc1cc(-c2ccc(Cl)cc2)no1)c1ccccc1	none
Cc1cc(Br)c(OCc2ccc(C(=O)N/N=C3\CC(=O)CC(C)(C)C3)cc2)c(Br)c1	CHOP inh 91
Cc1ccc(S(=O)(=O)Nc2ccccc2-c2ccccc2NS(=O)(=O)c2ccc(C)cc2)cc1	none
CC1Cc2ccccc2N1CC(=O)NC(c1ccccc1)c1ccccc1 (stereo not given)	CHOP inh 87
COc1ccc(-c2n[nH]c(C)c2-c2cscn2)c(O)c1	none (no result: TLR4-MyD88 BLA)
COc1cc(OC)cc(C(=O)NCC(=O)NCCN2C(=O)S/C(=C\c3ccc4c(c3)OCO4)C2=O)c1	none (no result: CHOP inh, CHOP UPR activ, TLR4-MyD88 BLA, UPR XBP1 act)
CSC(=O)NC12CC3CC(CC(C)(C3)C1)C2	CHOP inh 78
CCN(CC)C(=O)COc1ccc(-c2nnc(N3CCCCC3)c3ccccc23)cc1	none
CCCCN(Cc1ccccc1)S(=O)(=O)c1cc(Br)cc2c1N(C(C)=O)C(C)C2 (stereo not given)	CHOP inh 84
CCOC(=O)c1ccc(NC(=O)CCc2nc(-c3ccccc3)no2)cc1	CHOP inh 78.6
O=C(C1CCCCC1)N1CCC2CC1c1cc(Cl)ccc12 (stereo not given)	none (no result: CHOP inh, CHOP UPR activ, TLR4-MyD88 BLA, UPR XBP1 act)
CCC(C)Oc1cc(-c2ccnc(Nc3cccc(Cl)c3)n2)ccn1 (stereo not given)	CHOP inh 93 (no result: TLR4-MyD88 BLA)
CCOC(=O)c1cc(OC(=O)c2ccccc2OC)n(-c2ccccc2)n1	CHOP inh 80.5
O=C1N/C(=N/O)S/C1=C\c1ccccc1-n1cccn1	none

Compound activity (PubChem)
